For series [1], the target named is T1, Potassium voltage-gated channel subfamily A member 5 (Homo sapiens, UniProt P22460). The experiment in a line: Inhibition of Kv1.5 channel mediated delayed rectifier potassium current by patch-clamp technique. On the technique in general: Patch clamp records ionic current or voltage across a cell membrane.
Series [2] has as its target T1, Potassium voltage-gated channel subfamily A member 5. In words: Inhibition of Kv1.5 channel mediated delayed rectifier potassium current at 1 uM by patch-clamp technique.
Series [3] is filed under the species Rattus norvegicus. The experiment in a line: Inhibition of rat calcium channel GH3 at 10 uM.
A short description of series [4]: Aqueous solubility of the compound. In kind it is physicochemical. Conditions: buffer. In short, it runs like this:
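Crystalline solid; shake-flask method in 50 mM phosphate-buffered saline, pH 6.8; dissolved compound quantified by LC/MS/MS.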

Series [5] concerns the target hERG (KCNH2) (Homo sapiens, UniProt Q12809). In words: Inhibition of hERG at 10 uM. In kind it is toxicity.
Series [6] deals with SCN5A (sodium channel protein type 5 subunit alpha) (Homo sapiens, UniProt Q14524). In words: Inhibition of human SCN5A channel at 10 uM.
SCN5A (sodium channel protein type 5 subunit alpha), sequence (Q14524 whole entry): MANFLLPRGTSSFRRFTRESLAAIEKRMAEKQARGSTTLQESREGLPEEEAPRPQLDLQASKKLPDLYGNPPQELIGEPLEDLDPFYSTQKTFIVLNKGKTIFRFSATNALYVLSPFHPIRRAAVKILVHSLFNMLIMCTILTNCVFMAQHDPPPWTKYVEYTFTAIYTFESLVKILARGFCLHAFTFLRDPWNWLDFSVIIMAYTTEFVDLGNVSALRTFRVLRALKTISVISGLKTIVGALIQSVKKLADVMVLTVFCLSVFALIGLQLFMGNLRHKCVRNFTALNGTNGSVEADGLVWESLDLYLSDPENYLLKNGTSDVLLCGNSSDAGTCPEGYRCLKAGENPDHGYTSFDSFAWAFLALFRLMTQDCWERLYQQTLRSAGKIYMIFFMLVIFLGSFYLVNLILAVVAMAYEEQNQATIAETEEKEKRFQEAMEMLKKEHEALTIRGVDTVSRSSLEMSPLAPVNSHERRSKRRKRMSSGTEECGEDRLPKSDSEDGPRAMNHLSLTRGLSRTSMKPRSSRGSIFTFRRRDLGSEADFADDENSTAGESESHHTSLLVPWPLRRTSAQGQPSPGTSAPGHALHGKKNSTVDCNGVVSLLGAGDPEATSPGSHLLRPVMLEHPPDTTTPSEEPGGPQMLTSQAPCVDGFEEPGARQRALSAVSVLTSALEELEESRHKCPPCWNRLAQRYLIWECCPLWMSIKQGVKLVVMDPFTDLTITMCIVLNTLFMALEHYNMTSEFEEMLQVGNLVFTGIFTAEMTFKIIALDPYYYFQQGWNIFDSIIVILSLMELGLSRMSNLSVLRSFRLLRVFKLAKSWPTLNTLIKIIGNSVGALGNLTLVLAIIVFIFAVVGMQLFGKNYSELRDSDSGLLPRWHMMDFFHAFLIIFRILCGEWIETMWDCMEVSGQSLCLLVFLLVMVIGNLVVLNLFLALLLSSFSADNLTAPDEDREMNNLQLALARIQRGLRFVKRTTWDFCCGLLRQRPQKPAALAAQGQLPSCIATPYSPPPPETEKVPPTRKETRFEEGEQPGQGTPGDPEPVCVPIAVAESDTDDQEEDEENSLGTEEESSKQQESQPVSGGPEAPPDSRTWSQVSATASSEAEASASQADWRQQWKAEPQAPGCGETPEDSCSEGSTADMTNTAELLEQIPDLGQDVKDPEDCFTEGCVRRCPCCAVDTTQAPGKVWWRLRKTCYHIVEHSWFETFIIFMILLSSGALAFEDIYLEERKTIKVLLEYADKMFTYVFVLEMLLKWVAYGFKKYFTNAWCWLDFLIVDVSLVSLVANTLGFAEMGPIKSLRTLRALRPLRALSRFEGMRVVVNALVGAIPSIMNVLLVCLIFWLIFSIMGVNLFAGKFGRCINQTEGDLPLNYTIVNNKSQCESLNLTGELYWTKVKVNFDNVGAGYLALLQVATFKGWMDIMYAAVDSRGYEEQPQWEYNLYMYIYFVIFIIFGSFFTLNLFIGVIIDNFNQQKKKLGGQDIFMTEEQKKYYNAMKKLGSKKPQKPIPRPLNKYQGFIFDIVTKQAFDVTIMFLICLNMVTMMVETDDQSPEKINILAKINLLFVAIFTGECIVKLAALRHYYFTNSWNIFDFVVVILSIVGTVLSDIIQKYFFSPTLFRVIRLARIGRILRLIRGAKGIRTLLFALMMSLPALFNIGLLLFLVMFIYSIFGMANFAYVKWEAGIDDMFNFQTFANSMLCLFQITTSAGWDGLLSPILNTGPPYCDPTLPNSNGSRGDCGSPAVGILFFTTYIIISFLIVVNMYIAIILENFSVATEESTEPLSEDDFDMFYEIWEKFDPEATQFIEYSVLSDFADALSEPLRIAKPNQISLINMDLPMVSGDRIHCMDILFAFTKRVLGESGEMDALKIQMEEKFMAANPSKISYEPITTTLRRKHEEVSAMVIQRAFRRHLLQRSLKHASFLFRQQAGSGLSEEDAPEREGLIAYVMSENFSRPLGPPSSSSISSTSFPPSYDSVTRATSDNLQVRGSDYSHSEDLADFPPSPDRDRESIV
Series [7] in a line: Oral bioavailability in rat at 20 umol/kg. Particulars: in vivo. In kind it is ADME, organism-based.
Series [8] in a line: Oral bioavailability in dog at 20 umol/kg. In kind it is ADME, organism-based, Canis lupus familiaris. Conditions: in vivo.
Series [9] in a line: Half life in intra arterial infusion dosed rat at 10 umol/kg. In kind it is ADME, organism-based. Particulars: in vivo.
The nature of series [10]: Half life in intra arterial infusion dosed dog at 10 umol/kg. In kind it is ADME, organism-based, Canis lupus familiaris. Particulars: in vivo.
The nature of series [11]: Clearance in rat at 20 umol/kg, po. Type of series: ADME, organism-based. Conditions: in vivo.
Series [12] is described as follows: Clearance in dog at 20 umol/kg, po. Type of series: ADME, organism-based, Canis lupus familiaris. Conditions: in vivo.
For series [13], the system named is Rattus norvegicus. In words: Volume of distribution in rat at 20 umol/kg, po. Type of series: ADME, organism-based. Particulars: in vivo.
Series [14] has as its system Canis familiaris. In words: Volume of distribution in dog at 20 umol/kg, po. Particulars: in vivo. In kind it is ADME, organism-based, Canis lupus familiaris.

Values after ≈ are worked out from the molar mass of the structure shown.

Usually IC50 stands for the midpoint of a concentration-inhibition curve. A higher IC50 goes with a need for much substance. The inhibition is the change of the read-out against control, counted positive when it falls. The solubility is how much of the substance goes into solution per volume. Usually bioavailability stands for the share of a dose that reaches the circulation, judged against a reference dose that is usually intravenous. A high value points to much systemic uptake. By half-life is commonly meant the time needed for the level to fall by half in the phase considered. Lower therefore signals fast loss. By CL/F is commonly meant clearance divided by bioavailability, as obtained after extravascular dosing.

T1 sequence (P22460 whole entry): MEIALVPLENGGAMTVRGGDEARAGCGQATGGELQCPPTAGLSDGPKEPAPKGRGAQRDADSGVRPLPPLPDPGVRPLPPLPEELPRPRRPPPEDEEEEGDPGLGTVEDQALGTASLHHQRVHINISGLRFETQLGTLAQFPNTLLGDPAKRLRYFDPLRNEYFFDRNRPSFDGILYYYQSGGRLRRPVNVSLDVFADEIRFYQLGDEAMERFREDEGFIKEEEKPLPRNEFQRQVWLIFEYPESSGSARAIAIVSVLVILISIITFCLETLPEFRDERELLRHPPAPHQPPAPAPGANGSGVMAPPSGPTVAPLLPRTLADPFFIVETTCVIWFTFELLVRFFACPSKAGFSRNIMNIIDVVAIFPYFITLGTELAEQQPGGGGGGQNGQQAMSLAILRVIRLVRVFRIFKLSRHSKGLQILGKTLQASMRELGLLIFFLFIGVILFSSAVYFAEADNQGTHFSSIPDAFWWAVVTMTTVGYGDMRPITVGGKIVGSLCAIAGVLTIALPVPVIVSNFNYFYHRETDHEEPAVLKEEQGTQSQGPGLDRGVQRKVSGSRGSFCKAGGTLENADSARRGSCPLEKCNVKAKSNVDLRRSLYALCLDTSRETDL
hERG (KCNH2), sequence (Q12809 whole entry): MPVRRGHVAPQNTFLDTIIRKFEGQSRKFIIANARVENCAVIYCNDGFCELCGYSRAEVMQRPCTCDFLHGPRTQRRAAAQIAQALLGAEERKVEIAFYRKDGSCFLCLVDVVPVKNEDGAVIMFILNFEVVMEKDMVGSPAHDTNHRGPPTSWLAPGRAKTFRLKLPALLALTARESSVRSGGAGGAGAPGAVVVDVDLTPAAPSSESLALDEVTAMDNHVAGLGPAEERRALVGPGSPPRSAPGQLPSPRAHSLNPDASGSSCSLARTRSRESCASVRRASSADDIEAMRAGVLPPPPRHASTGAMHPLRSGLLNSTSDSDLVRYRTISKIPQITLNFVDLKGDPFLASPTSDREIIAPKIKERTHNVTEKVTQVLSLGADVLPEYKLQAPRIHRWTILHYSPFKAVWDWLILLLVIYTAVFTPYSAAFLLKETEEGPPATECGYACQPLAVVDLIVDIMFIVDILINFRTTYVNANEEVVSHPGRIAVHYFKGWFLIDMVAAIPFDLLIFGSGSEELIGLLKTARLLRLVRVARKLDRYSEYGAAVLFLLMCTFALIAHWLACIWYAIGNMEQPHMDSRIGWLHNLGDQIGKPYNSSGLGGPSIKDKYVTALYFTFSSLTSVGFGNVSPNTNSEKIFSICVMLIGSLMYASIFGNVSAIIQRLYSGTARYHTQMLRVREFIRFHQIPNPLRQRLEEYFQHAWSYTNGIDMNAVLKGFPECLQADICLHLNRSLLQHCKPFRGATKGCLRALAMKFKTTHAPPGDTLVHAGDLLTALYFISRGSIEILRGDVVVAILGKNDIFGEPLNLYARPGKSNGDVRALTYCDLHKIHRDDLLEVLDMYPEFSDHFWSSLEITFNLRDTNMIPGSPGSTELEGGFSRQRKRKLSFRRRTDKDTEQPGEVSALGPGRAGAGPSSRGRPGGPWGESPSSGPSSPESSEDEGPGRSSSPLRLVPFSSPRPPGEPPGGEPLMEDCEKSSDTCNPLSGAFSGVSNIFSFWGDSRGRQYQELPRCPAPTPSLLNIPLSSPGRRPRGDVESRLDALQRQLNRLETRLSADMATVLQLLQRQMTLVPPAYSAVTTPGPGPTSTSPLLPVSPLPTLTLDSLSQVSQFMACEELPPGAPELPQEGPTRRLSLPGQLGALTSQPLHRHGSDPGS

In [1], `CCc1ccc(S(=O)(=O)N[C@H]2c3cc(NC(=O)c4cccc(OC)c4)ccc3C[C@@H]2O)cc1` had an IC50 of 760 nM.
With `CCc1ccc(S(=O)(=O)N[C@@H]2c3ccccc3C[C@H]2O)cc1` (racemic), in series [2], the inhibition was found to be 3%.
In the case of `CCc1ccc(S(=O)(=O)N[C@@H]2c3cc(NC(=O)c4cccc(OC)c4)ccc3C[C@H]2O)cc1` [listing 1 of 2 here], the inhibition in series [3] was determined as 27%.
For the compound `CCc1ccc(S(=O)(=O)N[C@@H]2c3cc(NC(=O)c4cccc(OC)c4)ccc3C[C@H]2O)cc1` [listing 2 of 2 here], the IC50 in series [1] was determined as 33 nM. This compound yielded a solubility in series [4] of 1.3 µg/mL (≈ 2.79 µM). Further, the values for the inhibition at 10 µM in [5] and in series [6] were 37% and 15%, respectively. Moreover, the bioavailability in [7] came to 1%; in series [8], 5%. Besides, the half-life in series [9] is 24 min; in series [10], 90 min. Besides, the CL/F in [11] stood at 200 mL/min/kg; in series [12], 12 mL/min/kg. The Vd turned out to be 4 L/kg in series [13] and 1.4 L/kg in series [14].
`CCc1ccc(S(=O)(=O)N[C@@H]2c3cc(NC(=O)c4cccc(OC)c4)ccc3CCC[C@H]2O)cc1` (racemic) gave an IC50 in series [1] of 200 nM. This lies in the sub-micromolar range.
For `CCc1ccc(S(=O)(=O)N[C@@H]2c3c(cccc3NC(=O)c3cccc(OC)c3)C[C@H]2O)cc1` (racemic), the midpoint of inhibition in [1], the IC50, lay at 880 nM.
`CCc1ccc(S(=O)(=O)N[C@@H]2c3ccc(NC(=O)c4cccc(OC)c4)cc3C[C@H]2O)cc1` (racemic) gave an inhibition in series [2] of 24%.
`CCc1ccc(S(=O)(=O)N[C@@H]2c3cc(NC(=O)c4cccc(OC)c4)ccc3C[C@@H]2O)cc1` (racemic) yielded an IC50 in series [1] of 300 nM. This counts as sub-micromolar.
Regarding `CCc1ccc(S(=O)(=O)NC2CCc3ccc(NC(=O)c4cccc(OC)c4)cc32)cc1` (racemic), the IC50 in series [1] is 150 nM. Besides, in series [4] (read-out: Solubility), the solubility was less than 0.1 µg/mL.
Compound `CCc1ccc(S(=O)(=O)N[C@@H]2c3cc(N)ccc3C[C@H]2O)cc1` (racemic) came in with an inhibition in [2] of 2%.
For `CCc1ccc(S(=O)(=O)N[C@@H]2c3cc(NC(=O)c4cccc(OC)c4)ccc3CC[C@H]2O)cc1` (racemic), the IC50 in series [1] is 440 nM.
Consider `CCc1ccc(S(=O)(=O)NCc2cccc(NC(=O)c3cccc(OC)c3)c2)cc1`, for which the IC50 in series [1] turned out to be 240 nM. Besides, in series [4] (read-out: Solubility), the solubility is 0.8 µg/mL (≈ 1.88 µM).
In series [2], `CCc1ccc(S(=O)(=O)N[C@@H]2c3cccc(NC(=O)c4cccc(OC)c4)c3C[C@H]2O)cc1` (racemic) returned an inhibition of 17%.
Compound `CCc1ccc(S(=O)(=O)N[C@@H]2c3cc(NC(=O)c4cccc(OC)c4)ccc3C[C@H]2O)cc1` (racemic) had a 50% inhibitory concentration (IC50) in series [1] of 160 nM. Moreover, the solubility in series [4] turned out to be 2.9 µg/mL (≈ 6.22 µM).

For the origin of these results see ChEMBL document CHEMBL1139198, “Aryl sulfonamido indane inhibitors of the Kv1.5 ion channel” (Bioorg Med Chem Lett, 2007).
